What is called IC50 is the midpoint of a concentration-inhibition curve.

SMILES strings stand for the structures. The source made the active and inactive calls. The calls are words filed in the database; no cut-off is given here.

The nature of assay [1]: (§1) Inhibition of Hsp70 in human SKBR3 cells assessed as inhibition of HOP complex formation after 24 hrs by Western blotting analysis. The settings on record: SK-BR-3, 24 h. The format is cell-based. The gist of the method:
(§2)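 SKBr3 cells treated 24 h at the indicated concentrations, then lysed (20 mM Tris pH 7.4, 25 mM NaCl, 0.1% NP-40, protease inhibitors). 500 μg protein immunoprecipitated overnight at 4 °C with anti-Hsp70 BB70 (normal IgG as negative control) and protein G beads. Beads washed five times; co-precipitated HOP detected by Western blot.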
Background: In western blotting, separated proteins are transferred to a membrane and probed.

The subject of assay [2] is SK-BR-3. The description is as §1. The format is cell-based. The gist of the method: as §2
Assay [3] concerns the target Heat shock protein HSP 90-beta (Homo sapiens, UniProt P08238). Nature of the assay: Displacement of GM-cy3B from Hsp90 in human SKBR3 cells after 24 hrs by fluorescence polarization assay. Also on record: species or system SK-BR-3. The method in brief:
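Final 6 nM GM-cy3B with 3 μg SKBr3 lysate protein; compound in triplicate; geldanamycin as positive control. Shaken 24 h at 4 °C, mP read. Concentration displacing 50% of bound tracer obtained by curve fitting.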
For orientation: In fluorescence polarisation assays a small probe gives low polarisation when free and higher when bound to something large.

The nature of assay [4]: Growth inhibition of human SKBR3 cells after 72 hrs by Alamar Blue assay. The settings on record: SK-BR-3, 72 h. The format is functional, cell-based. The method in brief:
(§3)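 Cells plated 8000/well (SKBr3, adherent) or 20000/well (Kasumi-1, suspension) and left 24 h at 37 °C. Compound added in triplicate for 72 h. Alamar Blue (50 μM) added; fluorescence (ex 530/em 580 nm) read 6 h later.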
For orientation: Alamar Blue is a resazurin reagent that responds to reducing activity.

Assay [5] has as its system SK-BR-3. Nature of the assay: Induction of apoptosis in human SKBR3 cells assessed as PARP cleavage by Western blotting analysis. The format is functional, cell-based. The gist of the method:
(§4)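 SKBr3 cells at 60–70% confluence treated with compound or DMSO for the indicated times. Lysed in 50 mM Tris pH 7.4, 150 mM NaCl, 1% NP-40. 10–50 μg protein (BCA) resolved by SDS–PAGE and immunoblotted for HER2, Raf-1, or the PARP p85 fragment, with β-actin as loading control.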

A short description of assay [6]: Inhibition of Hsp70 in human SKBR3 cells assessed as RAF1 protein degradation by Western blotting analysis. The format is cell-based. The settings on record: SK-BR-3. The method in brief: as §4
A short description of assay [7]: Inhibition of Hsp70 in human SKBR3 cells assessed as HER2 protein degradation by Western blotting analysis. The format is cell-based. The settings on record: SK-BR-3. The gist of the method: as §4
Assay [8] relates to MOLM-13. Nature of the assay: Induction of apoptosis in human MOLM13 assessed as caspase 3/7 activation using Z-DEVD-R110 as substrate pretreated for 16 hrs followed by substrate addition by fluorescence-based assay. The format is functional, cell-based. The gist of the method:
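MOLM-13 cells (30000/well, RPMI) rested up to 24 h at 37 °C, 5% CO2. Treated 16 h with compound or DMSO, in triplicate. Then buffer added containing 10 mM HEPES pH 7.5, 2 mM EDTA, 0.1% CHAPS and 25 μM Z-DEVD-R110. Fluorescence read once stable; % increase in apoptotic cells calculated versus control.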

Assay [9] deals with Kasumi 1. Nature of the assay: Growth inhibition of human Kasumi-1 cells expressing p-gp/MDR1 after 72 hrs by Alamar Blue assay. Format: functional, cell-based. The settings on record: Kasumi 1, 72 h. The method in brief:
as §3

Assay [10] deals with SK-BR-3. Nature of the assay: Binding affinity to Hsp70 in human SKBR3 cells after 1 hr by […] in presence of N-(6-Amino-2-((4,6-dimethoxy-2-(4-methylpiperazin-1-yl)-pyrimidin-5-yl)thio)pyrimidin-4-yl)acrylamide. The format is cell-based. The gist of the method:
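Cells pretreated 2 h with increasing concentrations of soluble competitor, then lysed (20 mM Tris pH 7.4, 25 mM NaCl, 0.1% NP-40). Extract (500 μg protein) incubated overnight with beads carrying biotinylated ligand (50 μM, loaded 1 h at 4 °C). Beads washed in high-salt buffer (1 M NaCl), run on SDS–PAGE, and silver stained.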

Assay [11] can be described thus: Inhibition of His-tagged Escherichia coli DNAK assessed as inhibition of DNAJ complex formation.

Chain of Heat shock protein HSP 90-beta (P08238 whole entry): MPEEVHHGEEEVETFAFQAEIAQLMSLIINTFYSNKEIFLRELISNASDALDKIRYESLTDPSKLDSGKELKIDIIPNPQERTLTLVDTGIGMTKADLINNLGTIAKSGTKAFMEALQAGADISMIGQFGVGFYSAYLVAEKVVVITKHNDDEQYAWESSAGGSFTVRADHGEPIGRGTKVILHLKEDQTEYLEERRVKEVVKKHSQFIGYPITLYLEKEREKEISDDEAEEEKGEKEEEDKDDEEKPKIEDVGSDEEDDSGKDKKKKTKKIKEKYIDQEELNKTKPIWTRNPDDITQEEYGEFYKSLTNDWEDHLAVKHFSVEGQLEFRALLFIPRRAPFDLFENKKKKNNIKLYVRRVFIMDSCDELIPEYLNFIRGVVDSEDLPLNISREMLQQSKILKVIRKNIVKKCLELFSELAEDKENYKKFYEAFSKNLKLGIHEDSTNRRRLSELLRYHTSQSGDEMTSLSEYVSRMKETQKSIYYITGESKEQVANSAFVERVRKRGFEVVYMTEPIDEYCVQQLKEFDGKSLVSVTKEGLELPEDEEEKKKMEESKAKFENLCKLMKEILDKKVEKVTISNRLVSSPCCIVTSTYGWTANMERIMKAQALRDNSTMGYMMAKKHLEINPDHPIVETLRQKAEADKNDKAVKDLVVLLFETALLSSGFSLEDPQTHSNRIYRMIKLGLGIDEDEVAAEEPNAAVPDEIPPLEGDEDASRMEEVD

`C=CC(=O)Nc1cc(N)nc(Sc2c(OCC)nc(N3CCN(C)CC3)nc2OCC)n1`: the half-inhibitory concentration (IC50) in [1] is 1.73 µM; in assay [3], above 500 µM; in assay [4], 1.1 µM; in [5], 1.5 µM; in assay [6] it was 2.5 µM; in assay [7], 1 µM. Also, the IC50 came out at 4 µM in assay [8] and 0.89 µM in assay [9]. In assay [2], the inhibition entry is “Dose-dependent effect”.

`C=CC(=O)Nc1cc(N)nc(Sc2c(OC)nc(N)nc2OC)n1`: the half-maximal inhibitory concentration (IC50) in assay [3] is above 500 µM; in assay [4] it was 3.2 µM; in [5] it was 7.5 µM; in assay [6] it was 3.5 µM; in assay [7], 5 µM; in [8], 4.5 µM. Further, the IC50 in assay [9] is 3.9 µM.

In the case of `C=CC(=O)Nc1cc(N)nc(Sc2c(OC)nc(N3CCN(CCOCCOCCOCCO)CC3)nc2OC)n1`, the IC50 is above 500 µM in assay [3]; 7.5 µM in assay [4]; 10 µM in [5]; 2.5 µM in assay [7]; 14.3 µM in [8]; 3.8 µM in [9].

As for `C=CC(=O)Nc1ccnc(Sc2c(C)nc(N3CCOCC3)nc2C)n1`, the IC50 in assay [8] was found to be 15.4 µM; in assay [9], 14.4 µM.

On to `C=CC(=O)Nc1ccnc(Sc2c(OC)nc(N3CCCC3)nc2OC)n1`, for which the half-maximal inhibitory concentration (IC50) is above 500 µM in assay [3]; 5 µM in assay [4]; 25 µM in assay [5]; 17 µM in [6]; 20 µM in assay [7]; above 100 µM in assay [8]. In assay [9], this compound displayed a half-maximal inhibitory concentration (IC50) of 46.1 µM.

As to `C=CC(=O)Nc1cc(N)nc(Sc2c(OC)nc(N3CCOCC3)nc2OC)n1`, the IC50 in assay [8] was 12.1 µM.

With `C=CC(=O)Nc1cccc(Sc2c(OC)nc(N3CCN(C)CC3)nc2OC)c1`, the IC50 in [9] amounted to 7.8 µM.

Take `C=CC(=O)Nc1cc(N)nc(Sc2c(OCC)nc(N3CCOCC3)nc2OCC)n1`: the values for the IC50 in assay [8] and in [9] were 10.5 µM and 2.2 µM, respectively.

For the compound `C=CC(=O)Nc1cc(N)nc(Sc2c(OC)nc(N3CCN(C)CC3)nc2OCCOCCOCCOCCO)n1`, the half-maximal inhibitory concentration (IC50) is above 500 µM in [3]; 50 µM in [4]; 100 µM in [5]; 60 µM in [6]; 75 µM in [7]; 100 µM in assay [8]. The compound further had a half-inhibitory concentration (IC50) in assay [9] of 76.5 µM.

As for `C=CC(=O)Nc1cc(N)nc(Sc2c(OC)nc(N3CCCCC3)nc2OC)n1`, the 50% inhibitory concentration (IC50) in assay [3] is above 250 µM; in assay [4], 9 µM; in assay [5] it was 5 µM; in assay [6], 7.5 µM; in [7] it was 2.5 µM; in [8], 16.2 µM. The compound further showed an IC50 in assay [9] of 17.1 µM.

Turning to `C=CC(=O)Nc1ccnc(Sc2c(OC)nc(N3CCCCC3)nc2OC)n1`, the results for the half-maximal inhibitory concentration (IC50) in assay [8] and in assay [9] were 12.4 µM and 3.15 µM, respectively.

For `C/C=C/C(=O)Nc1ccnc(Sc2c(C)nc(N3CCN(C)CC3)nc2C)n1`, the results for the IC50 in [8] and in assay [9] were 32 µM and 20 µM, respectively.

Turning to `C=CC(=O)Nc1cccc(Sc2c(OC)nc(N3CCOCC3)nc2OC)c1`, the IC50 in [3] was above 500 µM; in [4], 16.5 µM; in assay [5], 10 µM; in [6], 20 µM; in [7] it was 15 µM; in [8], 27.5 µM. This compound displayed an IC50 in [9] of 46.5 µM.

As to `C=CC(=O)Nc1cc(N)nc(Sc2c(OC)nc(N3CCN(C)CC3)nc2OC)n1`, the IC50 in assay [3] is above 500 µM; in [4], 0.8 µM; in assay [5], 2 µM; in assay [6] it was 1.7 µM; in assay [7], 0.7 µM; in assay [8], 1.2 µM. Moreover, in assay [9], half-maximal inhibition (IC50) required 0.9 µM.

Regarding `C=CC(=O)Nc1ccnc(Sc2c(C)nc(N3CCN(C)CC3)nc2C)n1`, the half-maximal inhibitory concentration (IC50) in [3] was above 500 µM; in [4] it was 1.8 µM; in assay [5], 5 µM; in [6], 5 µM; in [7], 4 µM; in [8], 6 µM.

As for `C=CC(=O)Nc1ccnc(Sc2c(OC)nc(N3CCN(C)CC3)nc2OC)n1`, the IC50 in assay [3] is above 500 µM; in assay [4] it was 1.2 µM; in assay [5], 7.5 µM; in assay [6] it was 5 µM; in [7] it was 7.5 µM; in assay [8], 4 µM. In addition, in assay [9], it took 1.25 µM to reach half-maximal inhibition (IC50).

Regarding `C=C(C)C(=O)Nc1ccnc(Sc2c(C)nc(N3CCN(C)CC3)nc2C)n1`, the half-inhibitory concentration (IC50) in assay [3] was above 500 µM; in [4], 16.7 µM; in assay [5], 40 µM; in assay [6], 50 µM; in [7], 30 µM; in assay [8], 45 µM. The same compound had an IC50 in assay [9] of 35 µM.

On to `C=CC(=O)Nc1ccnc(Sc2c(OC)nc(N3CCOCC3)nc2OC)n1`, for which the IC50 came to 7.2 µM in [8] and 2 µM in assay [9].

For the compound `C=CC(=O)Nc1cc(N)nc(Sc2c(OC)nc(N3CCN(CCOCCOCCOCCOC(=O)CCCC[C@@H]4SC[C@@H]5NC(=O)N[C@@H]54)CC3)nc2OC)n1`, in assay [10], the result was Active.

Regarding `O=c1c(O)c(-c2cc(O)c(O)c(O)c2)oc2cc(O)cc(O)c12` [MYRICETIN], the IC50 in assay [11] was 14.5 µM; in [5], above 100 µM; in assay [6], above 100 µM; in assay [7] it was above 100 µM.

Turning to `C=CC(=O)Nc1cc(N)nc(Sc2c(OCC)nc(N3CCCCC3)nc2OCC)n1`, the 50% inhibitory concentration (IC50) in [3] is above 500 µM; in assay [4], 7 µM; in assay [5] it was 10 µM; in [6], 3.1 µM; in [7], 2 µM; in [8] it was 4 µM. Besides, inhibition in assay [9] was half-maximal at 4.5 µM (IC50).

On to `C=C(C)C(=O)Nc1cccc(Sc2c(OC)nc(N3CCN(C)CC3)nc2OC)c1`, for which, in [8], the IC50 was found to be 60 µM.

`C=CC(=O)Nc1ccnc(Sc2c(OC)nc(N3CC[N+](C)([O-])CC3)nc2OC)n1`: the IC50 in assay [8] and in assay [9] was above 100 µM each time.

As to `C#CCCCn1c(Cc2cc(OC)c(OC)c(OC)c2Cl)nc2c(N)nc(F)nc21`, the IC50 in assay [4] turned out to be 2.9 µM; in [6], 2.5 µM; in assay [7], 2 µM.

Consider `C=CC(=O)Nc1ccnc(Sc2c(OC)nc(OC)nc2OC)n1`, for which the 50% inhibitory concentration (IC50) in assay [8] was 7.5 µM.

For the origin of these results see ChEMBL document CHEMBL3124781, “Heat shock protein 70 inhibitors. 1. 2,5'-thiodipyrimidine and 5-(phenylthio)pyrimidine acrylamides as irreversible binders to an allosteric site on heat shock protein 70” (J Med Chem, 2014).
